According to ChEMBL document CHEMBL1687755, “PER-6, an extended-spectrum beta-lactamase from Aeromonas allosaccharophila” (Antimicrob Agents Chemother, 2010):
≈ marks a conversion by molar mass, not a printed value.

Legend:
[1] = system: Aeromonas allosaccharophila; assay: Antimicrobial activity against Aeromonas allosaccharophila AL-1 expressing beta-lactamase PER6 by agar dilution method; format: functional
Method in brief: (§1)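 The test organism was environmental isolate AL-1, recovered from Seine River water on MacConkey agar containing ceftazidime (2 μg/ml). It was identified by API 32GN and 16S rRNA gene sequencing. MICs were determined by agar dilution on Mueller-Hinton agar and interpreted by CLSI guidelines.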

Escherichia coli [2] = assay: Antimicrobial activity against Escherichia coli DH10B harboring recombinant Aeromonas allosaccharophila AL-1 beta-lactamase PER6 by agar dilution method; format: functional; details: K-12 DH10B
Escherichia coli [3] = assay: Antimicrobial activity against Escherichia coli DH10B harboring recombinant Aeromonas allosaccharophila AL-1 beta-lactamase PER1 by agar dilution method; format: functional; details: K-12 DH10B
Escherichia coli [4] = assay: Antimicrobial activity against Escherichia coli DH10B harboring recombinant Aeromonas allosaccharophila AL-1 beta-lactamase PER2 by agar dilution method; format: functional; details: K-12 DH10B
Escherichia coli [5] = assay: Antimicrobial activity against Escherichia coli DH10B by agar dilution method; format: functional; details: K-12 DH10B
Method in brief: (§2)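 MICs measured by agar dilution on Mueller-Hinton agar plates, the method used for imipenem and imipenem combined with clavulanate; other MICs were obtained by Etest. Results were interpreted according to CLSI guidelines. Test strains were E. coli DH10B recombinants carrying cloned PER-1, PER-2 or PER-6 β-lactamase genes.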

[6] = system: Aeromonas allosaccharophila; assay: Ratio of Kcat to Km for Aeromonas allosaccharophila AL-1 beta-lactamase PER2
[7] = system: Aeromonas allosaccharophila; assay: Antimicrobial activity against Aeromonas allosaccharophila AL-1 expressing beta-lactamase PER6 by agar dilution method in presence of 4 ug/ml of clavulanic acid; format: functional; method in brief: as §1
Escherichia coli [8] = assay: Antimicrobial activity against Escherichia coli DH10B harboring recombinant Aeromonas allosaccharophila AL-1 beta-lactamase PER6 by agar dilution method in presence of 4 ug/ml of clavulanic acid; format: functional; details: K-12 DH10B
Escherichia coli [9] = assay: Antimicrobial activity against Escherichia coli DH10B harboring recombinant Aeromonas allosaccharophila AL-1 beta-lactamase PER1 by agar dilution method in presence of 4 ug/ml of clavulanic acid; format: functional; details: K-12 DH10B
Escherichia coli [10] = assay: Antimicrobial activity against Escherichia coli DH10B harboring recombinant Aeromonas allosaccharophila AL-1 beta-lactamase PER2 by agar dilution method in presence of 4 ug/ml of clavulanic acid; format: functional; details: K-12 DH10B
Escherichia coli [11] = assay: Antimicrobial activity against Escherichia coli DH10B by agar dilution method in presence of 4 ug/ml of clavulanic acid; format: functional; details: K-12 DH10B; method in brief: as §2

SMILES | MIC [1] [µg/mL] | MIC (Escherichia coli [2]) [µg/mL] | MIC (Escherichia coli [3]) [µg/mL] | MIC (Escherichia coli [4]) [µg/mL] | MIC (Escherichia coli [5]) [µg/mL] | kcat/Km [6] [M⁻¹ s⁻¹] | MIC [7] [µg/mL] | MIC (Escherichia coli [8]) [µg/mL] | MIC (Escherichia coli [9]) [µg/mL] | MIC (Escherichia coli [10]) [µg/mL] | MIC (Escherichia coli [11]) [µg/mL]
CC(C)(O/N=C(\C(=O)N[C@@H]1C(=O)N2C(C(=O)[O-])=C(C[n+]3ccccc3)CS[C@H]12)c1csc(N)n1)C(=O)O [CEFTAZIDIME] | 128 (≈ 234 µM) | > 256 | > 256 | > 256 | 0.5 (≈ 0.915 µM) | 430000 | – | – | – | – | –
C[C@@H](O)[C@H]1C(=O)N2C(C(=O)O)=C(SCCNC=N)C[C@H]12 [IMIPENEM ANHYDROUS] | 1 (≈ 3.34 µM) | – | – | – | – | < 10000 | 0.5 | – | – | – | –
C[C@@H](O)[C@H]1C(=O)N2C(C(=O)O)=C(S[C@@H]3CN[C@H](C(=O)Nc4cccc(C(=O)O)c4)C3)[C@H](C)[C@H]12 | 0.5 (≈ 1.05 µM) | – | – | – | < 0.03 | – | – | – | – | – | –
CO/N=C(\C(=O)N[C@@H]1C(=O)N2C(C(=O)O)=C(COC(C)=O)CS[C@H]12)c1csc(N)n1 [CEFOTAXIME] | 2 (≈ 4.39 µM) | 64 | 48 | 64 | 0.12 (≈ 0.263 µM) | 760000 | – | – | – | – | –
CO[C@@]1(NC(=O)Cc2cccs2)C(=O)N2C(C(=O)O)=C(COC(N)=O)CS[C@@H]21 [CEFOXITIN] | 0.5 (≈ 1.17 µM) | 2 | 2 | 2 | 1 (≈ 2.34 µM) | < 10000 | – | – | – | – | –
CC1(C)S[C@@H]2[C@H](NC(=O)[C@H](N)c3ccccc3)C(=O)N2[C@H]1C(=O)O | – | – | – | – | – | 330000 | – | – | – | – | –
CC1(C)S[C@@H]2[C@H](NC(=O)[C@H](C(=O)O)c3ccsc3)C(=O)N2[C@H]1C(=O)O [TICARCILLIN] | > 256 | > 256 | > 256 | > 256 | 4 (≈ 10.4 µM) | – | 256 | 12 | 16 | 16 | 4
CC1(C)S[C@@H]2[C@H](NC(=O)Cc3ccccc3)C(=O)N2[C@H]1C(=O)O | – | – | – | – | – | 120000 | – | – | – | – | –
